We go through two compounds from article PMC11439338 (BMC Chemistry, 2024).

“Also recorded” adds a separate entry of the source.

In test [1] the test system is mushroom tyrosinase (EC 1.14.18.1). The experiment in a line: In vitro mushroom tyrosinase inhibition assay. The test is classed as biochemical. The conditions noted are these: SAR discussion.
Test [2] has as its target mushroom tyrosinase (Agaricus bisporus, UniProt C7FF04). As to the kind of experiment: Kinetic study of tyrosinase inhibition. The test is classed as biochemical. The essentials: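 Mushroom tyrosinase diphenolase activity; test compound in DMSO, pre-incubated 20 min at 28 °C with enzyme (added as 600 U mL−1 solution) in 50 mM phosphate buffer pH 6.8. Inhibitor 5–50 µM; L-Dopa 0.1–1.5 mM. Dopachrome at 490 nm read each minute for 10 min; initial velocity from linear segment. Lineweaver–Burk plots gave Km and Vmax; Ki from slope versus inhibitor concentration.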

mushroom tyrosinase, sequence (C7FF04 1-392): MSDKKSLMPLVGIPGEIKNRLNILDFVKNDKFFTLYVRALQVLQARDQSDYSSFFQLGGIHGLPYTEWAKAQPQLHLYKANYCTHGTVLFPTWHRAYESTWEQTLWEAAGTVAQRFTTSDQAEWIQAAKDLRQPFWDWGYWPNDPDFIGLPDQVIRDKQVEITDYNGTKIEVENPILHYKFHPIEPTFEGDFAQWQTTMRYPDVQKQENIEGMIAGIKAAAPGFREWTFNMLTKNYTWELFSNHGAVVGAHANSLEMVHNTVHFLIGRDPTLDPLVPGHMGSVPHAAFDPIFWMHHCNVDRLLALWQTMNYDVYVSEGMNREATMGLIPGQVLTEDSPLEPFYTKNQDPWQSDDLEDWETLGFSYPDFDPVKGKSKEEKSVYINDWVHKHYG

Consider `CC1(C)CC(=O)C2=C(C1)OC(N)=C(C#N)C2c1ccc(OCc2ccc(F)cc2)cc1` (stereo not drawn) [6c, 2-Amino-4-(4-((4-fluorobenzyl)oxy)phenyl)-7,7-dimethyl-5-oxo-5,6,7,8-tetrahydro-4H-chromene-3-carbonitrile], for which the “activity against tyrosinase (in words)” value in test [1] is reported as “no activity”. Consider `CC1(C)CC(=O)C2=C(C1)OC(N)=C(C#N)C2c1ccc(OCc2ccc(C#N)cc2)cc1` (stereo not drawn) [6f, 2-Amino-4-(4-((4-cyanobenzyl)oxy)phenyl)-7,7-dimethyl-5-oxo-5,6,7,8-tetrahydro-4H-chromene-3-carbonitrile], for which the Ki in test [2] was determined as 16.1 µM. Also, in test [2] (Lineweaver-Burk plot, L-Dopa substrate), the type of inhibition result is given as “competitive inhibition; also recorded: competitive inhibitor”.
